Test results from article PMC7231760 (International Journal of Nanomedicine, 2020).

Tests used:
HCV NS3 helicase = HCV NS3 helicase (Hepatitis C virus genotype 1a, UniProt P27958); test: Anti-HCV NS3 helicase assay; type: biochemical
Outline: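 Test samples were dissolved in DMSO; thioflavin S or 0.8% DMSO served as controls. ATP was added from a 5 mM solution. Fluorescence was read at t0 and after 1 h at 25°C. Ratio_RFU = RFU_t60/RFU_t0, and percent inhibition was calculated.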

HCV NS3 protease = HCV NS3 protease (Hepatitis C virus, UniProt P27958); test: Anti-HCV NS3 protease assay; type: biochemical; conditions: SNPs of total extract and petroleum ether fraction, controls (Table 2)
HCV NS3 protease, sequence (P27958 1027-1657): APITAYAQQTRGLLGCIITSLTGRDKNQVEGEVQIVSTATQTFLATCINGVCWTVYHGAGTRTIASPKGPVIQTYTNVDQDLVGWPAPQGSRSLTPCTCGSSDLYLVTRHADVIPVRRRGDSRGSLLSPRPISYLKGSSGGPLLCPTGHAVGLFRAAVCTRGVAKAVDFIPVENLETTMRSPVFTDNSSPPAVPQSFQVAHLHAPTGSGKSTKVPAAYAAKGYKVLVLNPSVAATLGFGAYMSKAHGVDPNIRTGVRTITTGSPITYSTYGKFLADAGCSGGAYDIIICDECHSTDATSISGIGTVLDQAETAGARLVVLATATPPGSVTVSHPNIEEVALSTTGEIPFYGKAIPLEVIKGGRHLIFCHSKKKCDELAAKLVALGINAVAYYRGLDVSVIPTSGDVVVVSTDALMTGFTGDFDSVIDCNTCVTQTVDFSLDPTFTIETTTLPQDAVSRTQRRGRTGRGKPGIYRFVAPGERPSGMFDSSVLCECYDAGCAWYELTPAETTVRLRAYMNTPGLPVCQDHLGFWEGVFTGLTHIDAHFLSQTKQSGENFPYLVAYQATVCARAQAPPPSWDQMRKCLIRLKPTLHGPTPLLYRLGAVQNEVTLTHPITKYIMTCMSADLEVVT

HCV NS3 helicase, sequence (P27958 1192-1657 limits assumed): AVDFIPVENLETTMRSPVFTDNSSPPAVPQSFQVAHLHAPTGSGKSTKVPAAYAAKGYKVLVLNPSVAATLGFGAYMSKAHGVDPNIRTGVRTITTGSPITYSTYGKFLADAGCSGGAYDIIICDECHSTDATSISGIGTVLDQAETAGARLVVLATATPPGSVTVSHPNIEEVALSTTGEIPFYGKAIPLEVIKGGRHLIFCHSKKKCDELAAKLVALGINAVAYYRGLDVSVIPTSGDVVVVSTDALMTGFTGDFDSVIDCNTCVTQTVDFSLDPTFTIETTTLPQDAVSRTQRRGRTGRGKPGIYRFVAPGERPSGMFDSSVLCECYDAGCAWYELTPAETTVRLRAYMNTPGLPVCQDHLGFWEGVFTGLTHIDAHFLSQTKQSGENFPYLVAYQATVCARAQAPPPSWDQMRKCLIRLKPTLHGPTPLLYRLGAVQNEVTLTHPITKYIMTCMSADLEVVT

In the case of `NC(=O)c1ncn([C@@H]2O[C@H](CO)[C@@H](O)[C@H]2O)n1` [Ribavirin], the IC50 (HCV NS3 helicase) is reported as 19.1 µM.
`O=[N+]([O-])[O-].[Ag+]` [AgNO3] was tested, and the “IC50 NS3 Helicase” value (HCV NS3 helicase; SNPs of total extract and petroleum ether fraction, controls (Table 2)) was 77.72 ± 4.57 µg/mL and the “IC50 NS3 Protease” value (HCV NS3 protease) was 52.67 ± 0.33 µg/mL.
